Assay outcomes: PubChem BioAssay, several laboratories
Compounds with a hit are over-represented: about 1.9% of the library has one in this group of screens.
Efflux pump inh: inhibitors of Candida antifungal efflux pumps expressed in yeast | S. cerevisiae Candida pump triplex, Nile Red efflux | inhibition, % at 10 µM | 330,000 compounds, 0.44% hits | AID 485275;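 active = plate passing quality check with inhibition over a set limit, or well fluorescence over plate mean plus 4 SD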;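 note: Nile Red retained in pooled yeast measured as flow cytometry median fluorescence; 0% = buffer negative control and 100% = Enniatin B positive control; higher means more Nile Red kept so more efflux inhibition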
Rtt109 Vps75: inhibitors of Candida albicans Rtt109/Vps75 histone acetyltransferase | inhibition, % at 34.9 µM | 330,000 compounds, 0.16% hits | purified Rtt109/Vps75, ThioGlo CoA-SH fluorescence, 4 h | Q5AAJ8 | AID 540336;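 active = inhibition of at least 50% in every replicate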
FGF22 binding: shifts melting point of recombinant human FGF22; recombinant FGF22 thermal shift, SYPRO orange fluorescence; percent of sucrose octasulfate shift, DMSO zero; activity (Tm shift, normalised), % at 9.99 µM; 340,000 compounds, 1.5% hits;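 active = mean Tm shift, scaled 0 neutral to 100 positive control, at about 1.3% or above, every replicate too, limit read from the data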
Target sequence (Q9HCT0 whole entry, looked up): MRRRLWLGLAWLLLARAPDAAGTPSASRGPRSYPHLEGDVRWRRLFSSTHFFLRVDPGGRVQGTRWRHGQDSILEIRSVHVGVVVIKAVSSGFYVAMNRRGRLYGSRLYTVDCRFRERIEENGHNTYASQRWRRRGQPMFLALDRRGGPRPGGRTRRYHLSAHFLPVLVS
ASAP1 GAP inh: ASAP1 ArfGAP inhibition | Q9ULH1 | ASAP1-stimulated ARF1 GTP hydrolysis, GDP FP detection | inhibition, % at 16.5 µM | 360,000 compounds, 0.19% hits | AID 624377; in the data active = inhibition above about 25%;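 note: 0% = vehicle with enzyme and substrate and 100% = no enzyme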
ARFGAP1 inhibitor: rat ARFGAP1 inhibition | inhibition, % at 16.5 µM | 360,000 compounds, 0.26% hits | Arfgap1-stimulated ARF1 GTP hydrolysis, GDP FP detection;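 active = inhibition above a per-plate limit, mean inhibition of low control wells plus 3 SD, cut at about 25% in these data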;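 note: 0% = DMSO wells with enzyme and 100% = wells lacking Arfgap1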
Target sequence (Q62848 1-136 limits assumed): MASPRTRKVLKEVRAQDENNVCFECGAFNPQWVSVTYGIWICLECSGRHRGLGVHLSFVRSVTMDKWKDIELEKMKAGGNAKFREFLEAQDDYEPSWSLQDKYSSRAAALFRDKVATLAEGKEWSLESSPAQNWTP
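Assay system: purified rat His6-Arfgap1 residues 1-136 (GAP domain); Reagent: human Δ17 ARF1 bound to GTP; Dosing: 16.5 µM single point, 1.26% DMSO; Times: GTP hydrolysis reaction 2 h at 25 °C; Signal: FP, GDP Alexa 633 tracer displaced from anti-GDP antibody, 620/688 nm; Measure: % inhibition from polarization.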
An asterisk follows results filed as active; · = no result given.

SMILES	Efflux pump inh	Rtt109 Vps75	FGF22 binding	ASAP1 GAP inh	ARFGAP1 inhibitor
COc1ccc(NC(=O)COC(=O)c2cccc(S(=O)(=O)N(C)C)c2)cc1	·	9	43*	17	4
COCCNc1nc(-c2cc(C)n(CCc3ccc(OC)cc3)c2C)cs1	0	16	43*	9	15
CN(C)S(=O)(=O)c1ccc(Cl)c(NC(=O)CN2CCC(Cc3ccccc3)CC2)c1	0	10	-1	-4	-13
COc1cc(NC(=O)c2ccnc(N)c2)cc(C(=O)Nc2cccc(C(F)(F)F)c2)c1	0	-2	0	19	13
Cc1cccc(NC(=O)NC(C)C(c2ccccc2)N2CCN(C)CC2)c1 (configuration not stated)	0	-3	43*	-5	10
N#CCCn1cc(C(=O)NCc2ccccc2)c(-c2cccs2)n1	0	-11	43*	-11	8
CCOc1ccccc1NC(=O)C1CCCC1	·	5	0	-12	-7
CCCNCC1C(Oc2ccc(Cl)cc2Cl)C(=O)N1c1cccc(C)c1C (configuration not stated)	0	·	0	8	6
CCN(Cc1nc(-c2ccc(Cl)cc2)no1)CC1CCCO1 (configuration not stated)	0	5	0	-7	-3
CCOc1cc(/C=N/NC(=O)COc2nc(C)cc(COC)c2C#N)ccc1O	0	-7	0	9	6
CCOC(=O)[C@@H]1[C@H]2COc3cc(OC)ccc3[C@@H]2N2C(=O)N(c3ccc(F)cc3)C(=O)[C@]12C	0	12	44*	-1	-4
Cc1nnsc1Sc1ccccc1	0	1	43*	2	-9
COC(=O)c1cc(NC(=O)CC2SC(=Nc3ccccc3)N(CCc3c[nH]c4ccccc34)C2=O)cc(C(=O)OC)c1 (configuration not stated)	0	3	·	28*	16
N#CC1=C(S)N(c2ccc(F)cc2)C(c2cccs2)NC1=O (configuration not stated)	·	9	·	-2	5
CCN1/C(=C/c2ccc3cc(C)ccc3[n+]2CC)Sc2cc(C)ccc21	·	82*	0	6	-3
c1ccc(C(c2c[nH]c3ccccc23)c2c[nH]c3ccccc23)nc1	0	3	·	3	16
COc1ccc(NC(=S)Nc2ccccc2)cn1	0	-2	0	-11	-6
CCN1/C(=C2/SC(=S)NC2=O)Sc2ccccc21	0	-2	43*	-7	-8
CSc1ncccc1C(=O)OCC(=O)Nc1ccc(C)c(S(=O)(=O)N2CCOCC2)c1	0	-2	43*	7	-10
N/C(=N\OC(=O)Cc1cccs1)c1ccccc1	0	-2	·	-1	0
S=c1[nH]nc(C2COc3ccccc3O2)o1 (configuration not stated)	0	3	·	6	4
COCc1cc(C)nc(OCC(=O)N/N=C/c2ccc(O)cc2O)c1C#N	0	-4	44*	-4	-1
Cc1cc2nc(SCC(=O)Nc3ccccc3C(=O)O)[nH]c2cc1C	0	5	2.2*	-2	10
COc1ccc(C2C3=C(CCCC3=O)Nc3nc(-c4cc(OC)c(OC)c(OC)c4)nn32)cc1OC (configuration not stated)	0	-3	·	11	0
CCn1c2ccccc2c2cc(NC(=O)COC(=O)c3ccc(O)cc3)ccc21	0	0	0	13	21
C[C@H](NC(=O)C[C@@H]1C=C[C@@H](NC(=O)Cc2ccccn2)[C@H](CO)O1)c1ccccc1	·	·	0	·	·
O=C(CN1C(=O)C2C3C=CC(C4CC34)C2C1=O)Nc1cnc2ccccc2c1 (configuration not stated)	0	-2	44*	4	-12
Cc1ccccc1CC1(CO)CCCN(Cc2c(C)nn(C)c2Cl)C1 (configuration not stated)	0	45	44*	-12	-2
